For data set [1], the target named is T1, Indoleamine 2,3-dioxygenase 1 (Homo sapiens, UniProt P14902). Nature of the data set: Inhibition of recombinant human IDO1 assessed as reduction in kynurenine production using L-tryptophan as substrate after 60 mins by microplate reader method.
Target sequence in this assay (P14902 whole entry): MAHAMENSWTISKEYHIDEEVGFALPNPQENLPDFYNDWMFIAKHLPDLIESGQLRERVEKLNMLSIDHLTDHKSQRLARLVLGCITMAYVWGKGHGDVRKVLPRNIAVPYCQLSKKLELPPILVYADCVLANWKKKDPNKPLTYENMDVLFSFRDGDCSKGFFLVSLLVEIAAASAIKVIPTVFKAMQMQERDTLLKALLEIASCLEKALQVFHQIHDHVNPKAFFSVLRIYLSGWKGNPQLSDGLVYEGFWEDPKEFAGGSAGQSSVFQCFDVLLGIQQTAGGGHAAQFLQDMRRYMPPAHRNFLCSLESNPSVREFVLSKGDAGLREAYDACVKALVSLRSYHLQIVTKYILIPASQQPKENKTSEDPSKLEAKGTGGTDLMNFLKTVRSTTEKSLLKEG
In data set [2] the target is T1, Indoleamine 2,3-dioxygenase 1. To be noted: 110 to 990 nM.
Target sequence in this assay (P14902 whole entry, looked up): as the sequence (P14902 whole entry) above
The next data set concerns the target T2, Catalase (Homo sapiens, UniProt P04040).
T2 sequence (P04040 whole entry): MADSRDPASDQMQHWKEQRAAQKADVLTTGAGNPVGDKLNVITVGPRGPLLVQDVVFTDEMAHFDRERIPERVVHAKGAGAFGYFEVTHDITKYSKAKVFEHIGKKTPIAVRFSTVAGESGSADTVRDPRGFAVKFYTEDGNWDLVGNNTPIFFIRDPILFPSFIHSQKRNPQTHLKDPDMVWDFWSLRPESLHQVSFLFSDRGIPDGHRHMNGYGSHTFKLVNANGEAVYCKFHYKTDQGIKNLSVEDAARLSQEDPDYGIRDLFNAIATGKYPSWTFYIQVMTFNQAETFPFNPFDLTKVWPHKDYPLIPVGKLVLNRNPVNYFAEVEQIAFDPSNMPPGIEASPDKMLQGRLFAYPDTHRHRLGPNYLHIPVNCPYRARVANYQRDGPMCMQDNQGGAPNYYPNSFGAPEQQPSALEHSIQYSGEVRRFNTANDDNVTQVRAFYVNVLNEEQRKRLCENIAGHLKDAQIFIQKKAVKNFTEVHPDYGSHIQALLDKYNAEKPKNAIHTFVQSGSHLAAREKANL
Briefly: Inhibition of catalase (unknown origin) using hydrogen peroxide as substrate.

A further data set addresses Cytochrome P450 3A4 (Homo sapiens, UniProt P08684). Nature of the data set: Inhibition of CYP3A4 (unknown origin). The class given is ADME.
In another data set the test system is HeLa. Nature of the data set: Cytotoxicity against human HeLa cells assessed as cell viability upto 100 uM by sulforhodamine B assay. The class given is cell-based. The gist of the method: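 HeLa cells seeded at 10,000/well in DMEM + 10% FBS, IDO1 induced 24 h with IFNγ (100 ng/mL final), then compound serial dilutions in medium with 100 μM Trp for 24 h at 37 °C. Cells fixed with TCA 1 h at 4 °C, stained with 0.4% SRB 15 min, dye solubilized in 10 mM Tris; absorbance at 570 nm.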

Data set [3] addresses T1, Indoleamine 2,3-dioxygenase 1. Briefly: Inhibition of doxycycline-induced human IDO1 expressed in Trex cells assessed as reduction in kynurenine production treated with 5-fold serial dilution beginning at 400 uM after 24 hrs by microtiter plate reader. In kind it is cell-based. The gist of the method: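 T-Rex cells carrying tet-regulated human IDO1 cDNA seeded 10,000/well in DMEM + 10% FBS + 1% pen-strep; IDO1 induced with media containing 20 ng/mL doxycycline for 24 h. Media replaced by compound serial dilutions in DMEM + 10% FBS, Trp 100 μM. 24 h at 37 °C. TCA fixation, supernatant heated at 65 °C, Ehrlich's reagent, A490. Single run.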
Target sequence in this assay (P14902 whole entry): as the sequence (P14902 whole entry) above

Data set [4] shares this target. Briefly: Inhibition of IFN gamma induced human IDO1 in HeLa cells assessed as reduction in kynurenine production treated with 5-fold serial dilution beginning at 400 uM after 24 hrs by microtiter plate reader. The class given is cell-based. The gist of the method: (§1)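 HeLa cells seeded 10,000/well in DMEM + 10% FBS + 1% pen-strep; IDO1 induced with IFNγ (100 ng/mL final) for 24 h. Media discarded, wells rinsed, compound serial dilutions added in DMEM + 10% FBS with Trp adjusted to 100 μM. 24 h at 37 °C. TCA stop and fixation 1 h at 4 °C. Supernatant heated at 65 °C for 15 min, mixed with Ehrlich's reagent, read at 490 nm.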
Target sequence in this assay (P14902 whole entry): as the sequence (P14902 whole entry) above

For data set [5] the target is unchanged. Briefly: Inhibition of recombinant human IDO1 assessed as reduction in kynurenine production using L-tryptophan as substrate after 60 mins by Michaelis-Menton plot analysis. The gist of the method:
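Purified recombinant human IDO1 (~27 nM) in 50 mM potassium phosphate pH 6.5 with 40 mM ascorbate, 400 μg/ml catalase and 20 μM methylene blue. For IC50, L-Trp at 100 μM (Km 80 μM). For Ki, inhibitor dilutions matrixed with L-Trp dilutions. 60 min at 37 °C, TCA stop, 65 °C for 15 min, Ehrlich's reagent, A490.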
Target sequence in this assay (P14902 whole entry): as the sequence (P14902 whole entry) above

The target is the same in data set [6]. Nature of the data set: Inhibition of IFN gamma induced human IDO1 in HeLa cells assessed as reduction in kynurenine production treated with 3-fold serial dilution beginning at 100 uM after 24 hrs by microtiter plate reader. In kind it is cell-based. The gist of the method:
as §1
Target sequence in this assay (P14902 whole entry): as the sequence (P14902 whole entry) above

This is an account of results in ChEMBL document CHEMBL3763056, “O-alkylhydroxylamines as rationally-designed mechanism-based inhibitors of indoleamine 2,3-dioxygenase-1” (Eur J Med Chem, 2016).

Structures are written as SMILES. The source made the active and inactive calls. The rule behind the calls is not given here.

Sequence of Cytochrome P450 3A4 (P08684 whole entry): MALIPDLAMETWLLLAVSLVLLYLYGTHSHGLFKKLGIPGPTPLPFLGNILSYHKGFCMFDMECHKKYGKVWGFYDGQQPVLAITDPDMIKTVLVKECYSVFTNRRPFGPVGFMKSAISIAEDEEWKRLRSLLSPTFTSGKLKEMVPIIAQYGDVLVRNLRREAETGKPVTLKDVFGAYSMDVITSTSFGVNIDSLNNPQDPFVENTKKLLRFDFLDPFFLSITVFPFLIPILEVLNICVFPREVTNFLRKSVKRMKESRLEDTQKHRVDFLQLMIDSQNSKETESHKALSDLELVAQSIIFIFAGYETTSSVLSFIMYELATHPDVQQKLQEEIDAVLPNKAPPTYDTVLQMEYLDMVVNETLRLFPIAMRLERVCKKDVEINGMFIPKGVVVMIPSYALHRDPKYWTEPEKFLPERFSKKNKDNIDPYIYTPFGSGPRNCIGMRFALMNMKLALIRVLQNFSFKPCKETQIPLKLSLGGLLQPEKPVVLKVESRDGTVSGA

As a reminder, the IC50 is the midpoint of a concentration-inhibition curve. With `NOCc1cccc(C(F)(F)F)c1`, the IC50 in [1] worked out at 410 nM.
For the compound `NOCc1ccc(C(F)(F)F)cc1`, in data set [1], the IC50 was determined as 8900 nM.
Turning to `COc1cccc(CON)c1`, the IC50 in [1] came out at 9500 nM.
Take `NOCc1ccc(Cl)c(C(F)(F)F)c1`: in data set [1], the IC50 worked out at 490 nM.
Same read-out and setting: the result for `COc1ccc(CON)cc1` reads 24000 nM; that for `NOCc1cccc(Cl)c1Cl`, 450 nM.
Turning to `NOCc1ccc(F)cc1F`, the half-maximal inhibitory concentration (IC50) in data set [1] was 1400 nM.
As for `NOCc1cc(Cl)cc(Cl)c1`, in data set [1], the IC50 is 900 nM.
Regarding `NOCCCc1ccccc1`, in [1], the IC50 turned out to be 82000 nM.
With `NOCc1ccc(Cl)cc1Cl`, the IC50 in [1] amounted to 630 nM.
For the compound `NOCc1ccc(-c2ccccc2)cc1`, the IC50 in data set [1] worked out at 12000 nM.
For orientation: Ki means the dissociation constant of the complex between target and ligand, obtained from inhibition or displacement. For `Cl.NOCc1ccc(I)cc1`, the half-inhibitory concentration (IC50) in data set [1] was 220 nM; against Catalase, over 100000 nM; on Cytochrome P450 3A4, 7200 nM; in data set [3], 180 nM; in data set [4], 82 nM. In data set [2], the inhibition entry is “Active”. In addition, in the data set on HeLa, the Activity entry is reported as “Non-toxic”. In addition, the Ki in [5] came out at 164 nM.
On to `NOC1CCc2ccccc21` (stereo unspecified), for which the IC50 in [1] was determined as 26000 nM.
Take `NOCc1cc(C(F)(F)F)cc(C(F)(F)F)c1`: the IC50 in data set [1] is 4600 nM.
In the case of `NOCc1ccccc1Br`, the IC50 in data set [1] stood at 1600 nM.
On to `NOCc1ccc(Cl)c(Cl)c1`, for which the IC50 in data set [1] was found to be 2100 nM.
For `NOCc1ccc(F)cc1`, in [1], the IC50 worked out at 980 nM.
As to `ONc1ccccc1`, the half-maximal inhibitory concentration (IC50) in data set [1] was 9200 nM.
Still for that read-out and setting: the result for `NOCc1ccc(Br)cc1` reads 1600 nM; that for `NOC1CCCc2ccccc21` (stereo unspecified), 10000 nM; that for `NOCc1cccc(F)c1`, 1000 nM.
With `NOCc1ccc(F)cc1C(F)(F)F`, the IC50 in data set [1] is 2400 nM.
Still for that read-out and setting: the result for `NNc1ccccc1` [PHENYLHYDRAZINE] reads 230 nM.
On to `NOCc1ccccc1I`, for which the IC50 in data set [1] was determined as 570 nM.
`Cc1cccc(CON)c1`: the concentration for half-maximal inhibition (IC50) in data set [1] came to 2700 nM.
`NOC/C=C/c1ccccc1`: the IC50 in data set [1] came out at 7100 nM.
For `NOCc1ccc(O)cc1`, the IC50 in data set [1] amounted to 61000 nM.
Regarding `NOCc1ccccc1`, in data set [1], the IC50 amounted to 810 nM.
The same measure, in the same setting: the result for `NOCc1ccc([N+](=O)[O-])cc1` reads 2700 nM; that for `NOCc1ccc(Cl)cc1`, 1300 nM.
`NOCc1ccccc1C(F)(F)F`: the IC50 in [1] was 2500 nM.
`COc1cccc(CON)c1O`: the IC50 in [1] is 55000 nM.
With `NOCc1cccc(Br)c1`, the IC50 in data set [1] stood at 320 nM.
Regarding `NOCc1cc(C(F)(F)F)ccc1F`, the IC50 in data set [1] is 570 nM.
In the case of `NOCc1cc(Br)cc(Br)c1`, in data set [1], the IC50 is 4200 nM.
With `NOCc1ccccc1Cl`, the IC50 in data set [1] came out at 630 nM.
`Cl.NOCc1cccc(Cl)c1`: the IC50 is 300 nM in [1]; over 100000 nM on Catalase; 134 nM in [6]; 15000 nM at Cytochrome P450 3A4; 77 nM in data set [3]; 114 nM in [4]. Further, the inhibition entry in data set [2] was “Active”. For the same compound, the Activity result with HeLa is given as “Non-toxic”. Further, the inhibition constant (Ki) in [5] turned out to be 154 nM.
On to `O=C(NO)c1ccccc1` [BENZOHYDROXAMATE], for which the 50% inhibitory concentration (IC50) in data set [1] came out at 16000 nM.
As to `NOC1Cc2ccccc2C1`, the IC50 in data set [1] amounted to 10000 nM.
On to `NOCc1ccccc1O`, for which the IC50 in [1] amounted to 19000 nM.
In the case of `NOCc1ccccc1F`, the IC50 in data set [1] was 1400 nM.
Regarding `ONCc1ccccc1`, the concentration for half-maximal inhibition (IC50) in data set [1] came out at 6000 nM.
On to `NNCc1ccccc1` [BENZYLHYDRAZINE], for which the concentration for half-maximal inhibition (IC50) in [1] amounted to 71000 nM.
As for `COc1ccc(OC)c(CON)c1`, the IC50 in [1] was found to be 1700 nM.
In the case of `NOCc1cc(F)cc(F)c1`, the IC50 in [1] was determined as 3400 nM.
The same measure, in the same setting: next, `COc1ccccc1CON`: 5400 nM; `NOCc1cccc(I)c1`: 340 nM.
In the case of `CC(C)c1ccc(CON)cc1`, in data set [1], the IC50 came out at 15000 nM.
As to `NOC(c1ccccc1)C1CC1` (stereo unspecified), the IC50 in data set [1] was 5200 nM.
On to `NOCc1ccc(C(F)(F)F)cc1F`, for which the IC50 in [1] turned out to be 1100 nM.
For `NOCc1ccc(I)cc1Cl`, the 50% inhibitory concentration (IC50) in [1] was determined as 730 nM.
